# A selection: hits, their analogues and other compounds. The true share with any hit is near 3.5%.
# RGS4 pot = RGS4 potentiators or activators, primary screen, cell-based, HEK293 M3R inducible RGS4, calcium flux | AID 463111, 2010 | carbachol calcium flux Fluo4; hits give low values | B-score at 10 µM | actives 0.92% (n = 310,000);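 active = B-score of the integrated calcium signal more than 4 SD below the library mean, with starting fluorescence not abnormally high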;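 note: negative B-score means reduced calcium response which marks RGS4 activation or potentiation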
#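 Test system: HEK293 cells with stable M3R and inducible RGS4; also added: carbachol at ECmax as muscarinic agonist stimulus; schedule: dye loading 30 min 37 °C, buffer rest 30 min RT; technique: kinetic calcium fluorescence imaging with Fluo4-AM dye, 2 µM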
# MrgX1 ag = agonists of human MrgX1 receptor, primary screen, HEK293 cells, Fluo-4 calcium flux | Mas-related G-protein coupled receptor member X1 (Homo sapiens), Q96LB2 | Fluo-4 calcium fluorescence, agonist mode; hits give high values | B-score at 10 µM | actives 0.44% (n = 310,000);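 active = calcium response B-score plate-corrected fluorescence ratio at least 3 library SD, with starting fluorescence B-score inside 5 SD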
# Target sequence (Q96LB2 whole entry, looked up): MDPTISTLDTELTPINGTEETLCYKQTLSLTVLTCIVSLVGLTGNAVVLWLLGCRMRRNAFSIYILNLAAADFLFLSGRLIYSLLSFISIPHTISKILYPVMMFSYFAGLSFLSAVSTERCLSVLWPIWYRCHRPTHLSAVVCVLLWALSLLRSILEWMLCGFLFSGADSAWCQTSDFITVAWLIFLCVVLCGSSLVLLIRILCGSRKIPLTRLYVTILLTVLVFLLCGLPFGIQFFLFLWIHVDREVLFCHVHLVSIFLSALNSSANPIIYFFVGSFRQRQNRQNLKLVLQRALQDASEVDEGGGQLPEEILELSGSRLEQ
#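 Test system: HEK293 cells stably expressing human MrgX1 receptor; amount: 15,000 cells per well; doses: compound delivered in addition one of three; times: overnight plating before 1 h dye loading; detection: Fluo-4 NW calcium-flux fluorescence, kinetic read; read-out basis: B-scored fluorescence response ratio; controls: positive and negative controls per plate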
# MrgX1 PAM = positive allosteric modulators of MrgX1, primary screen, HEK293 cells, Fluo-4 calcium flux. Mas-related G-protein coupled receptor member X1 (Homo sapiens), Q96LB2. AID 588675, 2011. B-score at 10 µM. actives 0.63% (n = 310,000). FDSS; hits give high values;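 active = plate-corrected calcium response at least 3 library SD above typical, normal starting fluorescence, not activating the receptor alone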;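 note: compound read alongside a low EC10 to EC30 dose of BAM8-22 agonist; peak minus trough fluorescence over baseline measured at the second addition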
# MrgX1 antagonist = antagonists of human MrgX1 receptor, primary screen, HEK293 cells, Fluo-4 calcium flux | B-score at 10 µM | Mas-related G-protein coupled receptor member X1 (Homo sapiens), Q96LB2 | actives 1.3% (n = 310,000) | BAM8-22 antagonism; hits give low values | AID 588676, 2011;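 active = calcium-response B-score plate-corrected more than 3 library SD below zero, starting fluorescence within 5 deviations, no agonist response on first addition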;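 note: peak minus trough fluorescence over baseline after final BAM8-22 challenge near maximal dose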
# RGS4 block = RGS4 inhibitors, primary screen, cell-based, HEK293 M3R inducible RGS4, calcium flux; Regulator of G-protein signaling 4 (Homo sapiens), P49798; Fluo-4 calcium flux; hits give high values; triggered by carbachol at its EC20; B-score at 10 µM; actives 0.45% (n = 310,000);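 active = B-score, a plate-corrected calcium signal, over three deviations above library mean, with baseline fluorescence within five deviations of library mean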;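 note: RGS4 expression induced by doxycycline in cells with stable M3 receptor; B-score is computed from the integrated fluorescence ratio over baseline after carbachol; higher B-score means a larger calcium signal and so more RGS4 inhibition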
# Target sequence (P49798 whole entry, looked up): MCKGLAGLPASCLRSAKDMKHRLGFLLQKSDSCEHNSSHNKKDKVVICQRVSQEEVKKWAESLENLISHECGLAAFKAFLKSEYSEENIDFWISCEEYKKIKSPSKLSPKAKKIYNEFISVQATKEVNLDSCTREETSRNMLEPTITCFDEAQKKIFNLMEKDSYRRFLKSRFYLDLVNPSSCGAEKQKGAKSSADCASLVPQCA
# Starred values were filed as active, the others as inactive; i = inactive; nt = not tested or not shown.
SMILES,RGS4 pot,MrgX1 ag,MrgX1 PAM,MrgX1 antagonist,RGS4 block
Cn1c(=O)c2c(ncn2CC2OCCO2)n(C)c1=O,i,i,i,i,i
N#Cc1ccc(-c2cccs2)nc1SCc1cccnc1,i,i,i,i,i
COc1ncnc2sc(-c3ccccc3)cc12,i,i,i,i,i
CC1(C)CC(=O)C(C=Nc2ccccc2C(=O)O)=C(O)C1,i,i,i,i,i
Cc1ccc(C(=O)NNC(=O)c2ccc(SCC3CCCO3)c([N+](=O)[O-])c2)cc1 (configuration not stated),i,i,i,-6.7*,i
COc1ccc(OC)c(-c2nnc(SCC(=O)N3CCCC3)o2)c1,i,i,i,i,i
c1ccc(C(c2ccccc2)N2CCN(c3nc4ccccc4n4cnnc34)CC2)cc1,-7.2*,i,i,i,i
Cc1ncc(CN2CCCC(C(=O)Nc3ccc(-c4cccc(F)c4)cc3)C2)n1C (configuration not stated),i,i,i,i,i
COc1cccc([C@@H]2CC=C(C(=O)O)CN2S(=O)(=O)c2ccc(C)cc2)c1,nt,i,i,i,nt
COc1cc(-c2nc3cc(C)ccn3c2NC2CCCCC2)ccc1-c1ccc(C(C)=O)cc1,i,i,i,i,i
Cc1ccc(/C=C/C(=O)c2ccc([N+](=O)[O-])o2)cc1,i,i,i,i,9.8*
CCN(CC)CCSc1nc2ccccc2c(=S)n1-c1ccccc1,-8*,i,i,i,i
Cc1cc(/C=N/n2cnnc2)c(C)n1-c1ccc(Cl)cc1,i,i,i,i,i
CC(=O)NC1C(Oc2cccc(C)c2)OC2COC(c3ccco3)OC2C1O (configuration not stated),-7.3*,i,i,i,i
O=C(c1cccc(NS(=O)(=O)c2ccccc2)c1)N1CCCCC1,i,i,i,i,i
Nc1nc(-c2ccc(Br)cc2)cs1,i,i,i,i,i
C=CCOc1ccc(/C=N/NC(=O)c2cc3c(OC)cc(OC)cc3[nH]2)cc1,-8.1*,i,i,i,i
O=C(NC(=S)Nc1cccc(S(=O)(=O)NC2=NCCC2)c1)c1cc(-c2ccco2)nc2ccccc12,i,i,i,-4.9*,i
Cc1nnc(N2C(=O)C(O)=C(C(=O)c3ccco3)C2c2ccc(C(C)C)cc2)s1 (configuration not stated),i,i,i,i,i
O=C(O)/C=C/c1ccc(OCc2cccc(F)c2)cc1,i,i,i,-5.4*,i
C=C1SC(=Nc2c(C)cccc2Cl)N(C(=O)c2sc3ccccc3c2Cl)C12CCCCC2,i,i,i,-5.1*,i
CN1[C@@H]2CC(OC(=O)[C@H](CO)c3ccccc3)C[C@H]1[C@@H]1O[C@@H]12 (some centres not stated),-7.1*,i,i,i,i
COc1ccc([N+](=O)[O-])c(S(=O)(=O)c2ccc(Cl)cc2)n1,i,i,i,-6.5*,i
CCN1C(=O)/C(=C/N2CCc3ccccc32)SC1=S,i,34*,i,i,i
COc1cc(C(=O)NCCOc2cc(C)ccc2C(C)C)cc(OC)c1OC,i,i,i,-4.7*,i
SMILES,RGS4 pot,MrgX1 ag,MrgX1 PAM,MrgX1 antagonist,RGS4 block
Cc1cc(NC(=O)CSCC(=O)OC(C)C(=O)N(C)Cc2ccccc2)no1 (configuration not stated),i,i,i,-7.4*,i
Oc1c(Cl)cc(Cl)cc1Sc1cc(Cl)cc(Cl)c1O,i,30*,i,i,i
COc1ccccc1C(=O)NNC(=S)NC(=O)c1sc2ccccc2c1Cl,-8.7*,36*,i,i,i
Cc1ccc(S(=O)(=O)Cn2nnnc2C(C(C)C)N2CCSCC2)cc1 (configuration not stated),i,i,i,i,i
Oc1oc(-c2ccccc2)nc1C=Nc1cccc2ccccc12,-7.2*,i,i,i,i
Cc1ccc(C)c(OCCC(=O)OCC(=O)NCCc2ccc(S(N)(=O)=O)cc2)c1,i,i,i,i,i
Cc1ccnc(NC(=O)CSc2ccc3c(c2)OCCO3)c1,-7.3*,i,i,i,i
Cc1cccc(N2CCN(C(=O)c3ccc(-n4cncn4)c([N+](=O)[O-])c3)CC2)c1C,i,i,i,-4.9*,i
CC(=O)O[C@H]1CC[C@]2(C)[C@H]3CC=C4[C@@H]5[C@@H](C)[C@H](C)CC[C@]5(C(=O)O)CC[C@@]4(C)[C@]3(C)CC[C@H]2C1(C)C,i,i,i,i,14*
O=Cc1nc(-c2ccccc2Cl)n2ccccc12,i,i,i,-6.3*,i
Cc1cc(Nc2cccc(F)c2)nc(-c2ccccc2O)n1,i,i,i,i,i
c1ccc(-c2nc3ccccn3c2NCc2ccc3c(c2)OCO3)cc1,i,i,i,i,i
Cc1cccc(CN2C(=O)/C(=C\c3ccc(C(=O)NCCCN4CCN(C)CC4)cc3)Oc3ccccc32)c1,i,i,i,i,i
COCc1ccc(C(=O)N2CCCC(Nc3ccc(C(C)C)cc3)C2)o1 (configuration not stated),i,i,i,i,i
O=C(CCC1CCCCC1)NCCN1C2=NC[C@H](Cc3ccccc3)N2C[C@H]1Cc1ccc(O)cc1,-8*,i,i,i,i
CCCCn1c(=O)[nH]c(=O)c2c1nc(CN1C(=O)c3ccccc3S1(=O)=O)n2CCC,i,i,i,i,i
CC1CCC(C(C)C)C(OC(=O)COC(=O)c2ccc(N)cc2)C1 (configuration not stated),i,i,i,i,i
CN1CCN(C2=Nc3cc(Cl)ccc3Nc3ccccc32)CC1,-7.5*,i,i,i,i
CCC(=O)Nc1cc(C(=O)NCC2CCCN2CC)c(OC)cc1N(C)C (configuration not stated),i,i,i,i,i
COc1ccc(/C=C2\SC(=O)N(CCNC(=O)Cc3coc4cc(C)ccc34)C2=O)cc1OC,-8.5*,i,i,i,i
CCOC(=O)C1(Cc2cccc(F)c2)CCN(Cc2ccc(COC)o2)CC1,i,i,i,i,i
